Rows were chosen to be rich in hits. Some 12% of all compounds tested hit in one or more screens of this group.
CHOP inh – blocks CHOP induction under ER stress. inhibition, % at 10 µM. hit rate 3.8% among 220,000. CHO-K1 CHOP-promoter luciferase, tunicamycin-induced, 15-18 h;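 active means compounds that reduced the stress-induced luciferase reporter signal by more than about 70% of percent inhibition, limit read from the data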;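 further: 0% = tunicamycin plus vehicle and 100% = wells without tunicamycin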
Dynein transport – dynein cargo transport inhibition. z-score, hits read low. AID 1381. 3617.4 mouse cells, GR-EGFP nuclear translocation imaging; test concentration mostly 20 µM; stimulated with dexamethasone, 1 µM; hits give low values. hit rate 0.47% among 220,000;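 active means plate z-score of nuclear minus cytoplasmic receptor signal below a set negative limit, without overly bright fluorescence or cell loss, cut at about -3.5 in these data, passing the limit was not always enough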;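 further: z-score of nuclear minus cytoplasmic ring GR-EGFP intensity difference per well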
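Buffer or medium: tetracycline-free induction medium containing charcoal-stripped FBS / Reagent: dexamethasone agonist, 1.0 µM final, for 30 min / Technique: automated 10x imaging of fixed Hoechst-stained cells / Times: induction 48 h, compound 1 h, agonist 30 min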
L major viab – Leishmania major promastigote growth inhibition; Leishmania major promastigotes, resazurin fluorescence viability; AID 1063; inhibition, % at 10 µM; hit rate 9% among 200,000; in the data active means inhibition above about 50%;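 further: promastigotes grown with compound for 44 hours at 28 °C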
b-catenin transl – modulators of beta-catenin nuclear translocation; HeLa beta-catenin nuclear translocation, immunofluorescence imaging; nuclear translocation activity, % at 5 µM; hit rate 0.3% among 190,000;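 active means nuclear translocation activity above 50% at 5 µM, with a well cell count of 50 or more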;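 further: per-cell ratio of nuclear to cytoplasmic median beta-catenin stain intensity; plate controls were DMSO negative control for no effect and GSK-3 inhibitor IX positive control for full effect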
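System: HeLa cells, endogenous beta-catenin; compound dosing: 5 µM primary single dose, 0.1% DMSO, 0.02–20 µM confirmation series; incubation: 24 h compound exposure at 37°C, 5% CO2; signal: beta-catenin immunofluorescence imaging with DAPI; evaluation: % activation, nuclear-to-cytoplasmic median beta-catenin signal ratio per cell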
MT stabilizer – stabilizes microtubules in HeLa cells. HeLa tubulin immunostaining HCS, 24 h; share of cells brighter than vehicle mean+2SD. % tubulin-high responders, % at 10 µM. hit rate 0.83% among 200,000;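 active means plate Z-score above 3 for both tubulin-high and condensed-nucleus cell shares, with cell loss under 80%, at 10 µM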;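 further: anti alpha tubulin signal scored within the nucleus-defined area of each cell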
Autophagy HCS – alters autophagy in cells. MEF GFP-LC3 puncta imaging; test concentration mostly 10 µM. calls only at 10 µM (by protocol). hit rate 0.98% among 190,000. AID 463193;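 active means percentage of spot-positive cells more than 3 SD above its plate mean, without a fluorescence outlier flag or 80% toxicity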;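 further: spot-positive cell cutoff set from DMSO-treated cells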
* marks the source's active call; other numbers are inactive results; i = inactive; / = no result given; + = active, no number.

SMILES | CHOP inh | Dynein transport | L major viab | b-catenin transl | MT stabilizer | Autophagy HCS
Cc1ccc2nc(NC3=NCN(Cc4ccc5c(c4)OCO5)CN3)nc(C)c2c1 | / | 2 | 100* | / | 3 | i
Cc1ccc(OCc2nn3c(-c4n[nH]c5c4CCC5)nnc3s2)cc1 | / | / | / | -1 | / | /
O=C(COC(=O)c1ccccc1C(=O)c1ccc(Cl)cc1)NCC1CCCO1 (stereo not given) | 12 | 1.5 | 5 | -1 | 4 | i
CN(C(=O)Cc1c[nH]c2ccccc12)C(C(=O)Nc1ccc2c(c1)OCO2)c1ccccc1 (stereo not given) | 20 | -0.33 | 61* | -3 | 3 | i
CCOCCCN1CN(Cc2ccco2)CNC1=S | 12 | 0.14 | -7 | / | 3 | i
COc1cccc(CN2CCN(c3cccc(C(F)(F)F)c3)CC2)c1OC | 71* | -1 | 12 | -1 | 4 | i
O=C(CCc1ccccc1)Nc1nnc(-c2ccc3c(c2)CCCC3)o1 | 94* | -1 | 12 | -6 | 3 | i
CC(C)(C)OC(=O)[C@H]1[C@H](c2ccc([N+](=O)[O-])cc2)C2(C(=O)c3ccccc3C2=O)C2c3ccccc3C=NN21 (stereo not given in full) | 15 | -0.096 | 21 | 1 | 5 | i
Cc1ccc2oc(=O)c3cc(C(=O)N4CCN(C)CC4)sc3c2c1 | -8 | -0.5 | / | 1 | / | /
Cc1ccc(-c2cc(C(=O)OCC(=O)Nc3ncc(C(F)(F)F)cc3Cl)c3ccccc3n2)cc1 | 83* | -1.1 | -2 | -2 | 4 | i
CCCNC(=O)COc1cccc(C(=O)NCc2ccccc2)c1 | 30 | 0.56 | -6 | / | 2 | i
CCOc1ccc(C(=O)N2CCN(Cc3ccccc3)CC2)cc1 | 11 | 1 | -3 | 2 | 3 | i
Fc1ccc(-c2csc3ncnc(Nc4ccc(N5CCOCC5)cc4)c23)cc1 | 42 | 0.35 | 65* | 1 | 2 | i
O=C(Cc1ccccc1Cl)Nc1cccnc1 | 12 | 0.72 | 1 | 0 | 2 | i
Cc1ccc(/C=N/NC(=O)Cn2nnc(N)n2)o1 | 6 | -0.43 | / | -5 | / | /
O=C(Nc1ccc(Nc2ccncc2)cc1)c1ccc([N+](=O)[O-])cc1 | -5 | 0.16 | / | -1 | / | /
O=C(Cn1c(=O)c(=O)n(Cc2ccccc2)c2ccc(Cl)cc21)Nc1ccc(F)cc1F | 38 | -0.86 | 1 | 0 | 26* | i
O=C(CN1CCN(CC(=O)Nc2ccccc2Cl)CC1)Nc1ccc2c(c1)OCCO2 | 6 | -1.5 | 23 | 0 | 3 | i
COc1ccc(-c2cc(C(=O)NCCCn3ccnc3)no2)cc1OC | 1 | -0.12 | 61* | -2 | 2 | i
CN(C)S(=O)(=O)c1cccc(NC(=S)NCCCn2ccnc2)c1 | 6 | 0.31 | -5 | -3 | 3 | i
CC(C)Oc1ccc(Cc2cnc(N)nc2N)cc1 | -18 | 0.84 | 58* | 11 | 2 | i
Cc1cc(/C=C2\SC(=S)NC2=O)c(C)n1-c1ccccc1 | -19 | 0.5 | / | -4 | / | /
Cn1c(=O)[nH]c(=O)c2c1nc(SCCN1CCCCC1)n2Cc1ccccc1 | -1 | -0.22 | 99* | / | 1 | i
COc1ccc(C(=O)Cn2c(C(=O)/C=C/c3ccccc3)nc3ccccc32)cc1 | -45 | -0.08 | 89* | -2 | 5 | i
Cn1cccc1/C=C1\SC(=Nc2ccccc2)NC1=O | -18 | 0.78 | / | 86* | / | /
SMILES | CHOP inh | Dynein transport | L major viab | b-catenin transl | MT stabilizer | Autophagy HCS
C/C=C/c1ccc(OCCCNC2CCCC2)c(OC)c1 | 56 | -1.2 | 100* | 1 | 3 | i
CC1=CC(C)(C)N2C(=O)C3(NCCc4c3[nH]c3ccccc43)c3cccc1c32 (stereo not given) | 4 | -0.12 | 12 | 0 | 2 | i
CCOC(=O)c1c(NC(=O)/C=C/C(=O)O)sc(C)c1-c1ccc(C(C)(C)C)cc1 | 39 | -2.5 | 100* | -5 | 15 | i
O=C(CSc1nc2ccccc2c(=O)n1-c1ccc(F)cc1)Nc1ccc(Cl)c(S(=O)(=O)N2CCOCC2)c1 | 8 | -0.8 | 95* | -3 | 3 | i
COc1ccccc1N1CCN(C(=O)c2ccc(S(=O)(=O)N3CCCC3)cc2)CC1 | -5 | -0.79 | 63* | 0 | 2 | i
COc1cc(-c2nnc(CSc3nnc(Nc4ccc(C(C)C)cc4)s3)o2)cc(OC)c1OC | 52 | -0.61 | 71* | -2 | 8 | i
OCC1(Cc2ccccc2)CCN(CCCC2CCCC2)CC1 | 61 | 0.3 | 96* | 0 | 1 | i
Oc1ccccc1CN1CCCN(Cc2ccccc2O)C1 | 21 | -0.079 | 31 | 1 | 3 | +
N=c1n(CCN2CCOCC2)c2ccccc2n1CC(O)COc1ccccc1 (stereo not given) | -13 | 0.51 | 14 | -4 | 5 | i
Cc1nn(-c2ccc([N+](=O)[O-])cc2)c2c1C(c1cccc(Br)c1)N1C(=N2)C(=O)Nc2ccccc21 (stereo not given) | 55 | 0.089 | 77* | 0 | 2 | +
COc1cc(CNC2CCCC2)cc(Br)c1OCC(=O)Nc1ccccc1C | 12 | -0.48 | 99* | 1 | 2 | i
Cc1cccc(C(=O)Oc2ccc(/C=N/NC(=O)Cc3ccc([N+](=O)[O-])cc3)cc2)c1 | 48 | 3.4 | 50* | / | 3 | i
O=C(Nc1nc2ccccc2s1)c1ccc(OCC2CCCO2)cc1 (stereo not given) | 26 | 0.83 | 5 | -2 | 2 | i
CCSC1=N/C(=C\c2ccc3c(c2)OCO3)C(=O)S1 | 74* | 0.24 | -2 | 0 | 2 | i
CCOc1ccc(CN2CCN(C(=O)c3ccccc3)CC2)cc1 | 16 | -0.73 | -1 | 3 | 3 | i
O=C(NC1CCCCC1)N1CCN(c2ncccn2)CC1 | 30 | 0.96 | -4 | / | 1 | i
CCOc1ccc(Cl)cc1S(=O)(=O)N1CCN(c2ccc(C)c(C)c2)CC1 | 32 | -0.57 | 89* | -2 | 8 | i
CN1CCN(Cc2ccc(Sc3ccc(Cl)cc3)c([N+](=O)[O-])c2)CC1 | -3 | 1.8 | 100* | 3 | 3 | i
Cc1c(/C=N/NC(=O)c2ccc3c(c2)OCO3)cnn1C | 23 | -1.6 | 0 | 3 | 3 | i
NC(=O)c1cc(C(=O)c2ccccc2Cl)c[nH]1 | 24 | -0.41 | 5 | -4 | 5 | i
CC(C)n1c(CCC(=O)O)ccc1-c1ccccc1 | -9 | -0.69 | -8 | / | 2 | /
O=C(NCc1ccncc1)C(=O)N/N=C/c1cccnc1 | -24 | 2 | -8 | 1 | 1 | i
COc1ccc(N2CCN(S(=O)(=O)c3cnc[nH]3)CC2)cc1 | 4 | 0.33 | / | -4 | / | /
Cc1ccc(NC(=O)N2CCCC2)cc1Cl | -12 | 0.79 | 95* | 0 | 2 | i
CCN1CCN(CCCN(Cc2ccco2)C(=S)Nc2cc(Cl)ccc2C)CC1 | 21 | 0.04 | 72* | -2 | 5 | i

Screens (PubChem BioAssay)
